Results on twelve compounds are retold here after ChEMBL document CHEMBL1149827, “Dichapetalin-type triterpenoids and lignans from the aerial parts of Phyllanthus acutissima” (J Nat Prod, 2008).

≈ marks a conversion by molar mass, not a printed value.

The subject of one test is Lu1. Put plainly: Cytotoxicity against human Lu1 cells after 72 hrs by sulforhodamine B assay. Format: functional. The conditions noted are these: Lu1, 72 h, read-out: ED50 (the source's name). The method, boiled down: (§1)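 SRB assay. Samples from […] DMSO stock, final DMSO 0.5%, triplicate, 72 h at 37 °C, 5% CO2. Media: P-388 Fisher's + 5% BCS; KB DMEM + 10% BCS; Col-2, ASK MEM + 10% FBS; MCF-7, Lu-1 MEM + 5% BCS. TCA-fixed, 0.4% SRB stain, dye solubilized in 10 mM trizma base, A515 read. ED50 reported.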

The nature of test [1]: Cytotoxicity against rat ASK cells after 72 hrs by sulforhodamine B assay. It is filed as functional. The settings on record: read-out: ED50 (the source's name). The method, boiled down: as §1
For orientation: The SRB assay estimates cell density from bound dye.

Test [2] deals with Human immunodeficiency virus 1. The experiment in a line: Antiviral activity against deltaTat/Rev deffective HIV1 in 1A2 cells assessed as inhibition of metabolic activity in uninfected cells. Format: functional. The conditions noted are these: Human immunodeficiency virus 1, 1A2. The method, boiled down: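 Uninfected 1A2 cells (same batch), run in parallel with the syncytium assay, with medium in place of virus. Serial dilutions in duplicate wells, 3 days. XTT–phenazine methosulfate added; formazan read at A450 with A650 reference. IC50 is the dose inhibiting 50% of metabolic activity.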

For test [3], the system named is Human immunodeficiency virus 1. Put plainly: Antiviral activity against deltaTat/Rev deffective HIV1 in 1A2 cells assessed as reduction of syncytium formation. It is filed as functional, organism-based. The conditions noted are these: Human immunodeficiency virus 1, 1A2. The method, boiled down: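 1A2 cells seeded, then compound added as 2-fold serial dilutions in triplicate. After 1 h preincubation, ∆Tat/RevMC99 virus added. Virus, cell and cytotoxicity control wells; AZT positive control. EC50 is the concentration reducing syncytium formation by 50%.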

The subject of test [4] is Human immunodeficiency virus 1. The experiment in a line: Selectivity index, ratio of IC50 for deltaTat/Rev deffective HIV1 in 1A2 cells to EC50 for deltaTat/Rev deffective HIV1 in 1A2 cells. It is filed as functional. The method, boiled down: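 Ratio of the XTT IC50 in uninfected 1A2 cells to the syncytium-reduction EC50 against ∆Tat/RevMC99 virus in 1A2 cells.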
In test [5] the target is Human immunodeficiency virus type 1 reverse transcriptase (Human immunodeficiency virus 1) (UniProt Q72547). Put plainly: Inhibition of HIV1 reverse transcriptase at 200 ug/ml. The method, boiled down:
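Tannin-free samples at final 200 µg/mL in 10% DMSO added to the reaction mix before HIV-1 RT. Control with 10% DMSO only; nevirapine (2 µg/mL) positive control. Duplicate wells averaged, % RT inhibition calculated.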

The subject of the next test is P388. The experiment in a line: Cytotoxicity against mouse P388 cells after 72 hrs by sulforhodamine B assay. Format: functional. The conditions noted are these: P388, 72 h, read-out: ED50 (the source's name). The method, boiled down: as §1
The test system of a further test is KB. The experiment in a line: Cytotoxicity against human KB cells after 72 hrs by sulforhodamine B assay. It is filed as functional. The settings on record: read-out: ED50 (the source's name). The method, boiled down:
as §1

Another test relates to Col2. Put plainly: Cytotoxicity against human Col2 cells after 72 hrs by sulforhodamine B assay. Format: functional. The conditions noted are these: Col2, 72 h, read-out: ED50 (the source's name). The method, boiled down: as §1
The next test deals with MCF7. Put plainly: Cytotoxicity against human MCF7 cells after 72 hrs by sulforhodamine B assay. Format: functional. The conditions noted are these: MCF7, 72 h, read-out: ED50 (the source's name). The method, boiled down: as §1
The next test deals with L1210. Put plainly: Cytotoxicity against mouse L1210 cells. It is filed as functional.

For orientation: IC50 means the concentration that gives 50% inhibition. By inhibition is commonly meant the drop in the measured response relative to a control, in per cent. For the compound `COc1c(OC(C)=O)cc2c(=O)oc3c(O)c(O[C@@H]4O[C@@H](C)[C@H](OC(C)=O)[C@@H](OC(C)=O)[C@H]4OC(C)=O)cc4c(=O)oc1c2c34`, the EC50 in the test with Lu1 was greater than 5 µg/mL; in [1] it was greater than 5 µg/mL; in test [3], 15.7 µg/mL (≈ 24.9 µM); in the test with P388, greater than 5 µg/mL; with KB, greater than 5 µg/mL; with Col2, greater than 5 µg/mL. Moreover, the EC50 in the test on MCF7 is greater than 5 µg/mL. Besides, the IC50 in test [2] was found to be 24.9 µg/mL (≈ 39.5 µM). For the same compound, the “Ratio IC50/EC50” value in test [4] was found to be 1.6. In test [5], the inhibition came out at 51%.

Regarding `Cc1c2ccncc2c(C)c2c1[nH]c1ccccc12` [ELLIPTECINE], the EC50 stood at 0.2 µg/mL (≈ 0.812 µM) in the test on Lu1; 0.2 µg/mL (≈ 0.812 µM) in test [1]; 0.2 µg/mL (≈ 0.812 µM) in the test on P388; 0.7 µg/mL (≈ 2.84 µM) in the test on KB; 0.5 µg/mL (≈ 2.03 µM) in the test on Col2; 0.4 µg/mL (≈ 1.62 µM) with MCF7.

In the case of `CO[C@@]1(C)CO[C@@]2(C=C([C@@H]3CC[C@]45C[C@]34CC[C@@H]3[C@@]4(C)CC=C6C[C@@H](c7ccccc7)OC[C@]6(C)[C@@H]4C[C@@H](O)[C@]35C)C(=O)O2)C1`, the EC50 in the test on Lu1 is greater than 5 µg/mL; in [1], greater than 5 µg/mL; in test [3], 72.9 µg/mL (≈ 119 µM); in the test on P388, 0.4 µg/mL (≈ 0.651 µM); in the test on KB, greater than 5 µg/mL; with Col2, greater than 5 µg/mL. Besides, in the test on MCF7, the EC50 is greater than 5 µg/mL. Besides, the IC50 in [2] is greater than 125 µg/mL. Moreover, the “Ratio IC50/EC50” value in test [4] was greater than 1.7. The inhibition in [5] amounted to 65.9%.

Take `CO[C@@]1(C)CO[C@@]2(C1)OC(=O)[C@H]([C@@H]1CC[C@]34C[C@]13CC[C@@H]1[C@@]3(C)CC=C5C[C@@H](c6ccc7c(c6)OCO7)OC[C@]5(C)[C@@H]3C[C@@H](O)[C@]14C)[C@H]2O`: the EC50 is 3.1 µg/mL (≈ 4.58 µM) in the test with Lu1; greater than 5 µg/mL in [1]; less than 3.9 µg/mL in test [3]; 0.005 µg/mL (≈ 0.00739 µM) in the test on P388; greater than 5 µg/mL in the test with KB; 4.8 µg/mL (≈ 7.09 µM) with Col2. The EC50 with MCF7 amounted to 1.1 µg/mL (≈ 1.63 µM). For the same compound, the IC50 in test [2] worked out at 31.6 µg/mL (≈ 46.7 µM). Also, the “Ratio IC50/EC50” value in test [4] is reported as greater than 8.1. Also, the inhibition in test [5] is -0.5%.

`O=C1OCc2cc3cc4c(cc3c(-c3ccc5c(c3)OCO5)c21)OCO4` [TAIWANIN C]: the EC50 in the test on Lu1 is greater than 5 µg/mL; in [1], greater than 5 µg/mL; in test [3] it was greater than 125 µg/mL; with P388 it was greater than 5 µg/mL; in the test with KB it was greater than 5 µg/mL; in the test with Col2, greater than 5 µg/mL. The EC50 in the test on MCF7 was greater than 5 µg/mL. The IC50 in [2] is greater than 125 µg/mL. In addition, in test [5], the inhibition was determined as 88.2%.

Take `COc1c(O)cc2c(=O)oc3c(O)c(O[C@@H]4O[C@@H](C)[C@H](O)[C@@H](O)[C@H]4O)cc4c(=O)oc1c2c34`: the EC50 in the test on Lu1 was greater than 5 µg/mL; in test [1], greater than 5 µg/mL; in test [3] it was greater than 125 µg/mL; in the test with P388 it was greater than 5 µg/mL; in the test with KB, greater than 5 µg/mL; with Col2 it was greater than 5 µg/mL. In the test on MCF7, the EC50 was greater than 5 µg/mL. Also, the IC50 in [2] was greater than 125 µg/mL. For the same compound, the inhibition in test [5] is -9.2%.

As to `COc1cc2c(=O)oc3c(OC)c(O)cc4c(=O)oc(c1OC)c2c34`, the EC50 (in the test with Lu1; in test [1]; in the test with P388; in the test with KB; with Col2; in the test on MCF7) was greater than 5 µg/mL each time.

In the case of `O=C1OC[C@@H](Cc2ccc3c(c2)OCO3)/C1=C\c1ccc2c(c1)OCO2` [ISOGADIAN], the EC50 is greater than 5 µg/mL with Lu1; greater than 5 µg/mL in test [1]; 34.6 µg/mL (≈ 98.2 µM) in [3]; greater than 5 µg/mL in the test with P388; greater than 5 µg/mL with KB; greater than 5 µg/mL in the test with Col2. In the test with MCF7, the EC50 was greater than 5 µg/mL. Also, the IC50 in [2] is greater than 125 µg/mL. In addition, in [4], the “Ratio IC50/EC50” value was greater than 3.6. The inhibition in test [5] turned out to be 39.7%.

In the case of `CO[C@@]1(C)CO[C@@]2(C=C([C@@H]3CC[C@]45C[C@]34CC[C@@H]3[C@@]4(C)CC=C6C[C@@H](c7ccc8c(c7)OCO8)OC[C@]6(C)[C@@H]4C[C@@H](O)[C@]35C)C(=O)O2)C1`, the EC50 with Lu1 is greater than 5 µg/mL; in test [1], greater than 5 µg/mL; in test [3] it was 86.1 µg/mL (≈ 131 µM); in the test with P388, 0.5 µg/mL (≈ 0.759 µM); with KB, greater than 5 µg/mL; with Col2 it was greater than 5 µg/mL. The EC50 with MCF7 is greater than 5 µg/mL. Moreover, in [2], the IC50 is greater than 125 µg/mL. The “Ratio IC50/EC50” value in [4] is on record as greater than 1.5. In addition, the inhibition in test [5] came out at 55.5%.

In general, EC90 refers to the point of the concentration-response curve where the effect stands at 90%. `C/C(=C\[C@H]1C[C@@H]([C@@H]2CC[C@]34C[C@]23C=C[C@@H]2[C@@]3(C)CC=C5C[C@@H](c6ccccc6)OC[C@]5(C)[C@@H]3C[C@@H](O)[C@]24C)C(=O)O1)CO` [DICHAPETALIN A] registered an EC90 in the test on L1210 of less than 0.0001 µg/mL.

Take `COc1cc2c(O[C@@H]3OC[C@H](O)[C@H](O)[C@H]3O)c3c(c(-c4ccc5c(c4)OCO5)c2cc1OC)C(=O)OC3` [ACUTISSIMALIGNAN A]: the EC50 is 0.14 µg/mL (≈ 0.273 µM) in the test with Lu1; 2.3 µg/mL (≈ 4.49 µM) in test [1]; less than 3.9 µg/mL in [3]; 0.02 µg/mL (≈ 0.039 µM) in the test on P388; 0.59 µg/mL (≈ 1.15 µM) in the test with KB; 0.25 µg/mL (≈ 0.488 µM) in the test on Col2. Moreover, in the test with MCF7, the EC50 was 0.22 µg/mL (≈ 0.429 µM). Moreover, in [2], the IC50 was 12.3 µg/mL (≈ 24 µM). For the same compound, in test [4], the “Ratio IC50/EC50” value is greater than 3.1. Besides, the inhibition in test [5] was 10.7%.

Turning to `COc1cc(/C=C2/C(=O)OC[C@H]2Cc2ccc(O)c(OC)c2)ccc1O` [ACUTISSIMALIGNAN B], the EC50 with Lu1 is greater than 5 µg/mL; in test [1], greater than 5 µg/mL; in test [3], 9.9 µg/mL (≈ 27.8 µM); in the test on P388 it was greater than 5 µg/mL; in the test on KB, greater than 5 µg/mL; with Col2, greater than 5 µg/mL. The EC50 with MCF7 is greater than 5 µg/mL. In addition, the IC50 in test [2] is 48.2 µg/mL (≈ 135 µM). Besides, the “Ratio IC50/EC50” value in test [4] came to 4.9. Moreover, in test [5], the inhibition came out at 45.4%.
